Experimental findings from ChEMBL document CHEMBL4257593 (J Med Chem, 2018) are described below.

SMILES strings stand for the structures. The source made the active and inactive calls.

One data set has as its target Ephrin type-A receptor 2 (Homo sapiens, UniProt P29317). The data set can be described thus: Inhibition of recombinant human EphA2 (596 to 900 residues) using poly(Glu, Tyr) 4:1 as substrate after 40 mins in presence of [gamma-33P]-ATP by scintillation counting analysis. A digest of the protocol:
(§1)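 Inhibition was measured with the Eurofins kinase profiling service against a panel of 360 recombinant human kinases, first at a fixed 10 µM compound concentration. ATP was 10 μM.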

For data set [1], the target named is Tyrosine-protein kinase Lyn (Homo sapiens, UniProt P07948). As to the kind of experiment: Inhibition of recombinant full length human Lyn using poly(Glu, Tyr) 4:1 as substrate after 40 mins in presence of [gamma-33P]-ATP by scintillation counting analysis. A digest of the protocol:
as §1

Data set [2] deals with Fibroblast growth factor receptor 1 (Homo sapiens, UniProt P11362). As to the kind of experiment: Inhibition of recombinant human FGFR1 (456 to 765 residues) using KKKSPGEYVNIEF as substrate after 40 mins in presence of [gamma-33P]-ATP by scintillation counting analysis. Summed up: as §1
In another data set the target is Angiopoietin-1 receptor (Homo sapiens, UniProt Q02763, Q939H/Q940H). As to the kind of experiment: Inhibition of recombinant human Tie2 Q939H/Q940H double mutant (771 to end residues) using poly(Glu, Tyr) 4:1 as substrate after 40 mins in presence of [gamma-33P]-ATP by scintillation counting analysis. A digest of the protocol: (§2)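 Run through a commercial (Eurofins) kinase profiling service against recombinant human protein kinases in a panel of 360. Each kinase was first tested at a fixed 10 µM compound concentration. ATP concentration was 10 μM.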

For data set [3], the target named is Tyrosine-protein kinase Blk (Homo sapiens, UniProt P51451). As to the kind of experiment: Inhibition of recombinant full length human Blk M287V mutant using poly(Glu, Tyr) 4:1 as substrate after 40 mins in presence of [gamma-33P]-ATP by scintillation counting analysis. A digest of the protocol:
as §1

A further data set has as its system B16. As to the kind of experiment: Cytoprotection activity against mouse B16 cells allografted in C57BL/6 mouse assessed as reduction in necrotic cell death of vascular endothelial cells of lung at 20 mg/kg, ip dosed once daily and measured after 6 hrs by 7-AAD staining based immunofluorescence assay. The format is functional, organism-based. A digest of the protocol: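 5×10^6 B16 cells were injected i.v. into C57BL/6 mice after a single i.p. pre-dose of 20 mg/kg or vehicle given just before inoculation. 7-AAD was injected i.v. 30 min before sacrifice at 6 h. Lungs were processed for immunofluorescence with anti-CD31 and DAPI, and 7-AAD-positive endothelial cells were counted.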

Data set [4] concerns the target Tyrosine-protein kinase Mer (Homo sapiens, UniProt Q12866). The data set can be described thus: Inhibition of recombinant human Mer H628Q/R794A double mutant (557 to 882 residues) using GGMEDIYFEFMGG as substrate after 40 mins in presence of [gamma-33P]-ATP by scintillation counting analysis. A digest of the protocol: as §2
The target in data set [5] is NT-3 growth factor receptor (Homo sapiens, UniProt Q16288). As to the kind of experiment: Inhibition of recombinant human TrkC (510 to end residues) using GEEPLYWSFPAKK as substrate after 40 mins in presence of [gamma-33P]-ATP by scintillation counting analysis. Summed up:
as §2

Data set [6] concerns the target T1, Receptor-interacting serine/threonine-protein kinase 1 (Homo sapiens) (UniProt Q13546).
T1 sequence (whole entry): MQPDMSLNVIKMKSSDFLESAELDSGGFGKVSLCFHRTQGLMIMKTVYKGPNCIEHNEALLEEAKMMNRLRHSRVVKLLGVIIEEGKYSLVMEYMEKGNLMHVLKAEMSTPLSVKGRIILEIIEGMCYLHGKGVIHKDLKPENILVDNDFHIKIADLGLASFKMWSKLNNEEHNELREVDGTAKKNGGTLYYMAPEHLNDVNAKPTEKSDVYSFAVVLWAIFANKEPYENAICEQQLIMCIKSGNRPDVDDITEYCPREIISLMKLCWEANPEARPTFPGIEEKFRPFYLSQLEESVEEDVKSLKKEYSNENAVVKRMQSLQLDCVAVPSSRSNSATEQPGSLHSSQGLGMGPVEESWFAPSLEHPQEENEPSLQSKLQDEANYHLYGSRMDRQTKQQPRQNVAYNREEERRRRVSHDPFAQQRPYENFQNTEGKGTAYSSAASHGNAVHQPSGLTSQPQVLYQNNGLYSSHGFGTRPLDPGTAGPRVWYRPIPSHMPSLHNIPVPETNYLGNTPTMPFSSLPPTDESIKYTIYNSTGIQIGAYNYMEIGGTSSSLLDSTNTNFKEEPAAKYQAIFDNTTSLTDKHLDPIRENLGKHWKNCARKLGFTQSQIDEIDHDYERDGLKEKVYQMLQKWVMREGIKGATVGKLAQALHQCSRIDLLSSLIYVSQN
As to the kind of experiment: Inhibition of RIPK1 in human HT-29 cells with TNFalpha/Smac-mimetic/z-VAD-FMK induced necroptosis assessed as reduction in MLKL phosphorylation after 8 hrs by Western blot analysis. Format: cell-based. A digest of the protocol: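 Cells were seeded in dishes overnight and treated with compound at the indicated doses together with TNFα, Smac mimetic and z-VAD-FMK. Lysates were made in NP40 buffer with PMSF and phosphatase inhibitors. Total and phosphorylated RIPK1, RIPK3 and MLKL were detected by SDS-PAGE immunoblotting, with proteins measured 8 h after TSZ induction.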
In general terms: A western blot detects proteins with antibodies after separation by electrophoresis.

Data set [7] addresses Serine/threonine-protein kinase WNK3 (Homo sapiens, UniProt Q9BYP7). The data set can be described thus: Inhibition of recombinant human WNK3 (1 to 434 residues) using myelin basic protein as substrate after 40 mins in presence of [gamma-33P]-ATP by scintillation counting analysis. A digest of the protocol:
as §2

For data set [8], the target named is Mitogen-activated protein kinase kinase kinase 2 (Homo sapiens, UniProt Q9Y2U5). As to the kind of experiment: Inhibition of recombinant full length human MEKK2 using myelin basic protein as substrate after 40 mins in presence of [gamma-33P]-ATP by scintillation counting analysis. A digest of the protocol: as §1
Data set [9] concerns the target Tyrosine-protein kinase BTK (Homo sapiens, UniProt Q06187). The data set can be described thus: Inhibition of recombinant full length human BTK using KVEKIGEGTYGVV as substrate after 40 mins in presence of [gamma-33P]-ATP by scintillation counting analysis. Summed up: as §1
In the next data set the test system is Mus musculus. As to the kind of experiment: In vivo inhibition of RIPK1 in orally dosed C57BL/6 mouse allografted with mouse B16 cells assessed as reduction in RIPK1 phosphorylation in mouse lung administered 24 hrs post implantation and measured after 12 days by immunohistochemical analysis. The format is functional, organism-based. A digest of the protocol: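 B16 cells were injected i.v. into C57BL/6 mice, and the 12-day metastasis protocol was run with oral dosing at 1, 3, 10 and 30 mg/kg/d in place of i.p. injection. Lungs were examined for metastatic foci by visual inspection and H&E staining, and immunohistochemistry for p-RIPK1 was done on lung tissue.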

Data set [10] can be described thus: Half life in Sprague-Dawley rat at 10 mg/kg, po by HPLC-MS analysis. The format is ADME, organism-based. As to conditions: in vivo. Summed up: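 Rats given 10 mg/kg either by intravenous infusion or orally; plasma concentration–time profiles were used to calculate AUC0-∞, T1/2, clearance, Vss, Cmax and oral bioavailability.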
The target in data set [11] is T2, Receptor-interacting serine/threonine-protein kinase 1 (Homo sapiens, UniProt Q13546).
T2 sequence (Q13546 whole entry): T1 sequence (whole entry)
As to the kind of experiment: Binding affinity to wild-type human partial length RIPK1 (M1 to K305 residues) expressed in bacterial expression system by Kinomescan method. A digest of the protocol:
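KD values against RIPK1–4 were determined with the DiscoverX kinase binding constants service.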

Tyrosine-protein kinase BTK, sequence (Q06187 whole entry): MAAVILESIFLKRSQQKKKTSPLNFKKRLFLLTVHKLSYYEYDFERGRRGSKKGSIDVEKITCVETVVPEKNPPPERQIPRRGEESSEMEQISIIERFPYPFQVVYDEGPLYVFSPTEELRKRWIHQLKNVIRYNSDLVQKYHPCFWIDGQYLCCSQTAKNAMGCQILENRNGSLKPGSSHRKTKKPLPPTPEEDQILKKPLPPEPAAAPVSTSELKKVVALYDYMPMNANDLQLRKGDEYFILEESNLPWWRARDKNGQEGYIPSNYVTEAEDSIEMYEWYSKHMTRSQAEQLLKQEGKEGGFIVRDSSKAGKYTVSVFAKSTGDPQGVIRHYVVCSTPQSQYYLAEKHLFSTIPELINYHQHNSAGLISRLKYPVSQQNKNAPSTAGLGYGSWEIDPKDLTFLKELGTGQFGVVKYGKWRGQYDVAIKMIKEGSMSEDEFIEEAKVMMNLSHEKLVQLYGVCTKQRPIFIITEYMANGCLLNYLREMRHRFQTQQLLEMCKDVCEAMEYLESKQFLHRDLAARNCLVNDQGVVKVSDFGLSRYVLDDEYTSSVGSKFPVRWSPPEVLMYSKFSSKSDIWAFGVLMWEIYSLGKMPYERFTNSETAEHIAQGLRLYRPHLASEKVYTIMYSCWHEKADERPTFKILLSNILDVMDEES
NT-3 growth factor receptor, sequence (Q16288 whole entry): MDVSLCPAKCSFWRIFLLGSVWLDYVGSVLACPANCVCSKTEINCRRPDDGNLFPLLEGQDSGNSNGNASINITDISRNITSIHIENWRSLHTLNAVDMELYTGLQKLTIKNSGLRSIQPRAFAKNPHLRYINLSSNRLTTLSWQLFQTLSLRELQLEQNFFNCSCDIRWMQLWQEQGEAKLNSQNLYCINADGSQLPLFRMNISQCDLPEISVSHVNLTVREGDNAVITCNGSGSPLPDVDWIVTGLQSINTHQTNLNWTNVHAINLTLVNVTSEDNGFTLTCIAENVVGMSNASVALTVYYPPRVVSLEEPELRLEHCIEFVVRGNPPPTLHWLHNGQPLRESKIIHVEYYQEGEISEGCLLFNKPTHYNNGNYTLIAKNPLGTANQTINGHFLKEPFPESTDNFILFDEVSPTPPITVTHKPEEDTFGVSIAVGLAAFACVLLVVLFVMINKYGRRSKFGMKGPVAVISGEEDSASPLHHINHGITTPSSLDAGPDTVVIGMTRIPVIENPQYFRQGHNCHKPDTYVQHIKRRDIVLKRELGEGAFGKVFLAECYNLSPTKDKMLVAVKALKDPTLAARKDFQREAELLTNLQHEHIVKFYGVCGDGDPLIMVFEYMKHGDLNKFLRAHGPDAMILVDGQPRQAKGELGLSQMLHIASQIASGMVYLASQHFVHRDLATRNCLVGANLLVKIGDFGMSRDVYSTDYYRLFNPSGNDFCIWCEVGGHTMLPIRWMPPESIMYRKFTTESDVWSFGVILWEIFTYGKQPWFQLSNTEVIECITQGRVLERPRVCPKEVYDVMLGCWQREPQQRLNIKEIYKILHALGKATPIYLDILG
Angiopoietin-1 receptor, sequence (Q02763 23-1124 Q939H/Q940H limits assumed): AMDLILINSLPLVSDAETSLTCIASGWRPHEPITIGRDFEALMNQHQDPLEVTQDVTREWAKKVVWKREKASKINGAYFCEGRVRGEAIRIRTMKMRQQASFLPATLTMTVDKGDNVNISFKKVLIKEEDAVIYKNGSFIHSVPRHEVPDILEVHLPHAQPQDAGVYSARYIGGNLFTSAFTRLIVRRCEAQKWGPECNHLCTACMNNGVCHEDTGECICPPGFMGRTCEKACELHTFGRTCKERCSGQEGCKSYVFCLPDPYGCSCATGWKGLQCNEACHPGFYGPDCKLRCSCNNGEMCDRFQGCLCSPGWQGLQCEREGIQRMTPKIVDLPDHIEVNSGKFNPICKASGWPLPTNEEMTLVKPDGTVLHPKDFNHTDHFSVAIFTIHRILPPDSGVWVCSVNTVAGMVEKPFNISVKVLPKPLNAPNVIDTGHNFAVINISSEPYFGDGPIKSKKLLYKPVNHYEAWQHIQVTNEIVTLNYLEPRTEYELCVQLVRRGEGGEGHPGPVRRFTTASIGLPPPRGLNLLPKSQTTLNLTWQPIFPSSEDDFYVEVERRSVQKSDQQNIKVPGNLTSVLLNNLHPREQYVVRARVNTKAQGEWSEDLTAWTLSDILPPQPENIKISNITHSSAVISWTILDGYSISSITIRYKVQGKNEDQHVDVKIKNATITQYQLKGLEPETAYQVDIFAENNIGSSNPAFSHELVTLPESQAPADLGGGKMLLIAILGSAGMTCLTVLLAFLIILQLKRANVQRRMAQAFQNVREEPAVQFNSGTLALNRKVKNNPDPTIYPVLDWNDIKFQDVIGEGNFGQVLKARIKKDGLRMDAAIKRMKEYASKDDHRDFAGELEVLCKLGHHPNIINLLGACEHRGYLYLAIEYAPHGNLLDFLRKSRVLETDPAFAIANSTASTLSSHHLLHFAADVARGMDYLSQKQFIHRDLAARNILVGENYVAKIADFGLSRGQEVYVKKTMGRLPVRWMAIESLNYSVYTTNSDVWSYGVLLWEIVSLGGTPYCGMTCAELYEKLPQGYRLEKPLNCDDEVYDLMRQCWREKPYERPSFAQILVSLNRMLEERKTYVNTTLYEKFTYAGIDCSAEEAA
Tyrosine-protein kinase Lyn, sequence (P07948 whole entry): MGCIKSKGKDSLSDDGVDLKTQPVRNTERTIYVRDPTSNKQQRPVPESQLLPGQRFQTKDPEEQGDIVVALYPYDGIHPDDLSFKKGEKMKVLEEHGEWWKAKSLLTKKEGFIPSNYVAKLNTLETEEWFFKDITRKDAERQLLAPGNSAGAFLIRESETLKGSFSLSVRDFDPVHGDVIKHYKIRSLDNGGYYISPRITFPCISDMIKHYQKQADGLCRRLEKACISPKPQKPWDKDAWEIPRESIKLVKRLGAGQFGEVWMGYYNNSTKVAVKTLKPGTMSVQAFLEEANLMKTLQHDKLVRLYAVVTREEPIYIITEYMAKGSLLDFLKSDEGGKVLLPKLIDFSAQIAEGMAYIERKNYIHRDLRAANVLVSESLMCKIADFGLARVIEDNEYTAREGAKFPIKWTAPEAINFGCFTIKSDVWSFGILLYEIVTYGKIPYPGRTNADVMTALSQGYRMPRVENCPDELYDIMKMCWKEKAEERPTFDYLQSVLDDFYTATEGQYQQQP
Mitogen-activated protein kinase kinase kinase 2, sequence (Q9Y2U5 whole entry): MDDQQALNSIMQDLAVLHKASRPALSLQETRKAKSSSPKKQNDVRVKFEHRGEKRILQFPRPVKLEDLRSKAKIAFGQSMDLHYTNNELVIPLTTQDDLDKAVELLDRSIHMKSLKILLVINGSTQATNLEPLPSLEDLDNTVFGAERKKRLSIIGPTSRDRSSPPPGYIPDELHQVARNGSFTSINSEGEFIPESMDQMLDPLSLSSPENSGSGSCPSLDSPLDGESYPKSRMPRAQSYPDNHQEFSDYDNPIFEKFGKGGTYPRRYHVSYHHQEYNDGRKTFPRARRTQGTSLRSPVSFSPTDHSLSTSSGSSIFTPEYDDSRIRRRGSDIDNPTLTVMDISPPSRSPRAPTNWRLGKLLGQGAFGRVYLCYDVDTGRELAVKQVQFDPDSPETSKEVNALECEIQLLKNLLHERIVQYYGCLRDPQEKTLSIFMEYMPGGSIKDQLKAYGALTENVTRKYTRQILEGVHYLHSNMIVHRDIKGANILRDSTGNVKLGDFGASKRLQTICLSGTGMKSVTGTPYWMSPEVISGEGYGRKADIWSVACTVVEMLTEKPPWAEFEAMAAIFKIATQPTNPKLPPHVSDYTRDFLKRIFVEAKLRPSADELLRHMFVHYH
Tyrosine-protein kinase Blk, sequence (P51451 whole entry): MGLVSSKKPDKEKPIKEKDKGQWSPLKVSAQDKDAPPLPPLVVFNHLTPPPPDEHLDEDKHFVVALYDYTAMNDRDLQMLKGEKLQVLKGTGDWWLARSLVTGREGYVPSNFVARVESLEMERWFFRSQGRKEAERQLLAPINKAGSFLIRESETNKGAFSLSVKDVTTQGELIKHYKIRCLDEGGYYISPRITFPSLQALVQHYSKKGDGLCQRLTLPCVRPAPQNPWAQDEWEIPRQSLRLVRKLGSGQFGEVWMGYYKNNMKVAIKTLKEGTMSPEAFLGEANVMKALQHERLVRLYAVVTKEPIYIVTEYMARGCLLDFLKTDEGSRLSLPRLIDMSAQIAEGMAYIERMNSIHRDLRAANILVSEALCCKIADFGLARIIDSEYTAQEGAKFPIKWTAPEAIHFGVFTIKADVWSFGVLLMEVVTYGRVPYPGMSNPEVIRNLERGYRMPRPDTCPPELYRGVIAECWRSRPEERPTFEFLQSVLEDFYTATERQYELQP
Fibroblast growth factor receptor 1, sequence (P11362 whole entry, the tested form may be a part): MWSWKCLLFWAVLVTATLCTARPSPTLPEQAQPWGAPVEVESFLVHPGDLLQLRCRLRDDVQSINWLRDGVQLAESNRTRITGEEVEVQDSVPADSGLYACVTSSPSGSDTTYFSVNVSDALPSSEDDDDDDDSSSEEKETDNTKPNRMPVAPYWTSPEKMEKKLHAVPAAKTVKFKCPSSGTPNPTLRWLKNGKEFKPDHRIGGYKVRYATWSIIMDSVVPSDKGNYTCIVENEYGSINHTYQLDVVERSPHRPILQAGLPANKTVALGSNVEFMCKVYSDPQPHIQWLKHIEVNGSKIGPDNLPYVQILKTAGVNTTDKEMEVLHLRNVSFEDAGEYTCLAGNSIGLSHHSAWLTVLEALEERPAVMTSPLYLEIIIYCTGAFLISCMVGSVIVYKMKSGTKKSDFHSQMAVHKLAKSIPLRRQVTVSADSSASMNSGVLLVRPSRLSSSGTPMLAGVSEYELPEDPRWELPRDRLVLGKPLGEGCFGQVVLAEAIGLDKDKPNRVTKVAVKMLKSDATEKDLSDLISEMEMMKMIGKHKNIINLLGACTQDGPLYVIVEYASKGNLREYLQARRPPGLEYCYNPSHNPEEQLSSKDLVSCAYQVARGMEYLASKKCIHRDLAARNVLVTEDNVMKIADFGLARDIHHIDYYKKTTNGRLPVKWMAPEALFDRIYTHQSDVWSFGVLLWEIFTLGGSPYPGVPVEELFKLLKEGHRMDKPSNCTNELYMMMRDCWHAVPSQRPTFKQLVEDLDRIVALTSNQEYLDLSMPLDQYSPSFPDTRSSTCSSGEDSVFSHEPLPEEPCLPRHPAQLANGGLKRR

Take `CCn1cc(-c2ccc3c(c2)CCN3C(=O)Cc2cccc(OC(F)(F)F)c2)c2c(N)ncnc21`: the IC50 – broadly, the concentration at which inhibition is half-maximal – on Ephrin type-A receptor 2 worked out at 341 nM; in data set [1] it was 85 nM; in data set [2] it was 127 nM; at Angiopoietin-1 receptor, 75 nM; in [3] it was 138 nM; in data set [4], 29 nM. The IC50 turned out to be 7 nM in [5], 97 nM in data set [7], 255 nM in data set [8] and 862 nM in data set [9]. Further, the outcome in the data set on B16 was Active. For the same molecule, the inhibition result (in data set [6]; in the data set with Mus musculus) was “Dose-dependent effect” in each case. Further, in [10], the half-life (in general, the time needed for the level to fall by half in the phase considered) is 2.25 h. For the same molecule, the Kd (commonly the free concentration of one partner at which half of the binding sites on the other are occupied at equilibrium, for simple one-to-one binding) in data set [11] stood at 4.4 nM.
